Screening data as filed in PubChem BioAssay.
In the library only some 2.9% were active in any assay of this set; here they are far more common.
TRPC4 inh = TRPC4 (mouse) channel inhibition; AID 2247; hit rate 0.39% among 300,000; Q9QUQ5; HEK293 TRPC4beta/mu-opioid, DAMGO-evoked Fluo4 calcium flux; stronger effect = lower value; B-score at 10 µM;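 active = B-score over 3 SD under the library average, no early fluorescence shift, positive overall ratio signal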
Target sequence (Q9QUQ5 whole entry, looked up): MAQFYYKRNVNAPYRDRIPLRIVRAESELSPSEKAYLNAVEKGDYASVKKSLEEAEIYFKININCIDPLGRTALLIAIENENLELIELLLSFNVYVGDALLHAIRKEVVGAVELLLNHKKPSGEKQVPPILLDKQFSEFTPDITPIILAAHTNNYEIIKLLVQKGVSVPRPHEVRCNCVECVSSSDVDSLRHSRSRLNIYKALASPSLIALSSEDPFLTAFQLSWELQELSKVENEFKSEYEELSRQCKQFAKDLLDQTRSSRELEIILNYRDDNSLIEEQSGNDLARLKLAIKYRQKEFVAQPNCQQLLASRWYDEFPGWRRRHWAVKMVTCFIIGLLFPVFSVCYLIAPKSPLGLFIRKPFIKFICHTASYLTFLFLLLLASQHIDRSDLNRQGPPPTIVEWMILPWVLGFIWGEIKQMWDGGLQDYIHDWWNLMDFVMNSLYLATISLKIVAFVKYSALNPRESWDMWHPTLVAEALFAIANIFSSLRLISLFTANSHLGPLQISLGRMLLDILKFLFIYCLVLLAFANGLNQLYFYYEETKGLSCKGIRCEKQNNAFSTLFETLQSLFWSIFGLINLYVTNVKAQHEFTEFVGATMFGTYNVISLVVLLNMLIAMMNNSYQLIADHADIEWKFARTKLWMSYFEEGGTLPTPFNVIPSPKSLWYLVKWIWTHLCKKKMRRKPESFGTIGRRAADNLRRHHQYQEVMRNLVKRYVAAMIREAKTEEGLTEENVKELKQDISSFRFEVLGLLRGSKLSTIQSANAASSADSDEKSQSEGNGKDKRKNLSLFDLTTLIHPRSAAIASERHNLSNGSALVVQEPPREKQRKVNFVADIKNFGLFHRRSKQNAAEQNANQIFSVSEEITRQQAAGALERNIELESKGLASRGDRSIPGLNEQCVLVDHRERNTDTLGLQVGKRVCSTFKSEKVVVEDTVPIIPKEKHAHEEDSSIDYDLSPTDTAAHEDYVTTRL
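System: stable TRPC4beta/mu-opioid receptor HEK293 cells; Dosing: single-point compound dosing; Measured by: Fluo4 Ca2+ flux fluorescence; Read-out basis: per-well B score of integrated baseline-normalized Fluo4 ratio.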
TRPC4 act = opens the mouse TRPC4 cation channel; Q9QUQ5; HEK293 TRPC4beta/mu-opioid, Fluo4 calcium fluorescence; stronger effect = higher value; B-score at 10 µM; hit rate 0.49% among 310,000; AID 2237;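 active = B-score above 5 SD of library B-scores, and initial fluorescence ratio not above library mean plus 5 SD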;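 note: positive B-score marks a calcium rise read as TRPC4 activation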
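Incubation: 45 min room-temperature Fluo4 loading, 110 s read / System: HEK293 cells stably co-expressing mouse TRPC4beta and mu-opioid receptor / Signal: Fluo4 fluorescence, kinetic / Control set: buffer (low) and maximal DAMGO (high) / Measure: integrated baseline-normalised fluorescence ratio, converted to per-well B score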
TRPC6 inhibitor = inhibitors of mouse TRPC6 channel; Q61143; HEK293-TRPC6, membrane potential dye, ACh-evoked depolarization; stronger effect = lower value; hit rate 1.1% among 310,000; B-score at 10 µM;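 active = B-score under library mean minus 3 SD, initial fluorescence not abnormally high, positive integrated signal ratio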;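 note: B-score derived from integrated fluorescence ratio over the kinetic read; more negative B-score means stronger inhibition of depolarization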
TRPC4 PAM = TRPC4 (mouse) allosteric potentiation. HEK293 TRPC4beta/mu-opioid, DAMGO EC20, Fluo-4 Ca2+ flux; stronger effect = higher value. AID 2227. Q9QUQ5. B-score at 10 µM. hit rate 0.42% among 310,000;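 active = B-score of calcium response area above 5 SD of library B-scores, with initial fluorescence ratio within 5 SD of library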;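 note: B-score of integrated fluorescence ratio over time as area under calcium response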
Kir21 block = Kir2.1 (mouse) channel inhibition. hit rate 0.85% among 310,000. HEK293-Kir2.1, FluxOR thallium flux fluorescence; stronger effect = lower value. B-score at 10 µM. P35561;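 active = fluorescence ratio B-score at or below minus 3 SD of library scores, with starting-brightness B-score within 2 SD, cut at about -4.2 in these data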;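 note: channel flux triggered by added potassium and thallium sulfate stimulus; B-score of peak minus minimum fluorescence over baseline after thallium stimulus; more negative B-score means stronger Kir2.1 block with less thallium influx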
TRPC6 activator = activates the mouse TRPC6 cation channel. Q61143. HEK293-TRPC6 membrane potential dye fluorescence; stronger effect = higher value. B-score at 10 µM. hit rate 0.13% among 310,000;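 active = B-score of the integrated fluorescence ratio above library mean plus 3 SD, and starting fluorescence ratio within library mean plus 5 SD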;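 note: higher score means more depolarization so channel activation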
hERG ctr = counter-screen for Kir2.1 inhibitors: effect on human hERG. shares compounds with Kir21 block. hERG-expressing cells, thallium flux. inhibition, % at 10 µM. hit rate 20% among 320;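 note: host cells are CHO cells stably expressing hERG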
KCNK9 inh = selectivity of Kir2.1 inhibitors: effect on human KCNK9; shares compounds with Kir21 block; KCNK9-expressing cells, ion flux inhibition; inhibition, % at 10 µM; hit rate 5% among 320; AID 2329
Kir2-1 patch inh = mouse Kir2.1 inward rectifier channel inhibition | inhibition, % at 25 µM | shares compounds with Kir21 block | Kir2.1 cells, automated patch-clamp current inhibition | hit rate 71% among 320
TRPC4 spec 2 = second check of whether TRPC6 inhibitors also affect mouse TRPC4 | inhibition, % at 10 µM | shares compounds with TRPC6 inhibitor | HEK293 TRPC4/MOR, membrane potential dye fluorescence; channel activated by saturating DAMGO dose | hit rate 42% among 920;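 active = compounds whose fluorescence signal differed from control wells by over 3 SD, either direction, in both duplicate plates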
TRPC4 spec = tests whether TRPC6 inhibitors also affect mouse TRPC4 | shares compounds with TRPC6 inhibitor | HEK293 TRPC4/mu-opioid, membrane potential fluorescence | activity change, negative = inhibition, % at 10 µM | hit rate 61% among 920;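 active = rise or fall in signal beyond 3 SD of buffer-only wells in both replicate plates, either sign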;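 note: integrated kinetic ratio of fluorescence range over baseline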
HEK293 MPD ctr 2-1 = second check of TRPC6 inhibitor effects in parental HEK293 cells | shares compounds with TRPC6 inhibitor | parental HEK293 membrane potential dye fluorescence; maximal acetylcholine challenge after compound addition | signal change vs control, % at 10 µM | hit rate 31% among 920 | AID 2779;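 active = membrane potential signal moving either way by over 3 SD of the maximum-effect control, in both duplicate plates, meaning non-specific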
HEK293 MPD ctr-1 = counter-screen for TRPC6 inhibitors: effect in parental HEK293 cells | shares compounds with TRPC6 inhibitor | parental HEK293 membrane potential dye fluorescence | membrane potential signal change, % at 10 µM | hit rate 60% among 920 | AID 2780;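 active = membrane potential signal shifting up or down by more than 3 SD of buffer-only wells, on both duplicate plates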
HEK293 MPD ctr-2 = counter-screen for TRPC6 modulators: effect in parental HEK293 cells; membrane potential dye fluorescence; AID 488924; hit rate 51% among 2,400; membrane potential signal change, % at 10 µM; shares compounds with TRPC6 inhibitor;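 active = membrane potential signal moves up or down beyond 5 SD from buffer-only wells, on both duplicate plates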
HEK293 MPD ctr 2-2 = second check of TRPC6 modulator effects in parental HEK293 cells | shares compounds with TRPC6 inhibitor | membrane potential dye fluorescence; after compound, maximal acetylcholine stimulation | inhibition, % at 10 µM | hit rate 14% among 2,400 | AID 488926;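 active = membrane potential signal drops by more than 5 SD from the mean control signal, in both duplicate plates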;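 note: plate controls were acetylcholine ECmax control wells for no effect and buffer only wells for full effect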
TRPC4 ctr mod = tests whether TRPC6 modulators also affect mouse TRPC4; percent change from control (negative = decrease, positive = increase), % at 10 µM; AID 488927; shares compounds with TRPC6 inhibitor; hit rate 69% among 2,400; HEK293 TRPC4/mu-opioid, membrane potential fluorescence;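 active = membrane potential signal moved up or down beyond 5 SD of buffer control wells, in both duplicate plates, actives on both sides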;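 note: plate controls were assay buffer wells for no effect and DAMGO maximal-effect wells for full effect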
TRPC4/MOR inh 2 = mouse TRPC4 off-target activity of TRPC6 modulators, second screen | shares compounds with TRPC6 inhibitor | HEK293 TRPC4/mu-opioid, membrane potential dye fluorescence; stimulated with maximal-effect DAMGO | inhibition, % at 10 µM | hit rate 55% among 2,400;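 active = drop in membrane potential signal beyond 5 SD of the control wells in both duplicate plates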;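 note: TRPC4 counter screen for TRPC6 hits run under conditions tuned for TRPC6 not TRPC4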
TRPC6 block conf = mouse TRPC6 inhibitor confirmation. inhibition, % at 10 µM. hit rate 43% among 3,300. shares compounds with TRPC6 inhibitor. HEK293-TRPC6, membrane potential dye, ACh-evoked depolarization. AID 488960;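 active = fluorescence ratio falls more than 5 SD below the full-stimulation control mean, in both duplicate runs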;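 note: integrated fluorescence ratio of peak minus minimum over baseline after agonist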
TRPC6 act conf = confirmation of mouse TRPC6 activators; activation, % at 10 µM; shares compounds with TRPC6 inhibitor; hit rate 11% among 2,800; HEK293-TRPC6 membrane potential dye fluorescence, FDSS;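 active = ratio signal rise beyond 5 SD above unstimulated control wells' mean, seen in both duplicate runs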;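 note: plate controls were buffer EC0 wells for no effect and acetylcholine ECmax response for full effect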
* hit, by the source's call; i = inactive; . = no result given. Unless noted, the rule behind the calls is not given here.

SMILES	TRPC4 inh	TRPC4 act	TRPC6 inhibitor	TRPC4 PAM	Kir21 block	TRPC6 activator	HEK293 MPD ctr-2	HEK293 MPD ctr 2-2	TRPC4 ctr mod	TRPC4/MOR inh 2	TRPC6 block conf	TRPC6 act conf	others
Cc1ccc(S(=O)(=O)CCC(=O)NCCC2=CCCCC2)cc1	i	i	i	i	0.17	i	.	.	.	.	.	.
Cc1[nH]n(-c2ccc(Br)cc2)c(=O)c1C=Nc1ccc(S(=O)(=O)Nc2nccs2)cc1	i	i	-5.79*	i	-0.37	i	i	i	-39.0%*	39.5%*	i	i
CCCCOc1ccc(CSCCN)cc1Cl	i	i	-6.24*	i	-3.77	i	i	i	i	59.0%*	45.0%*	i
O=C1c2cccc3cccc(c23)C(=O)N1CC1CCN(CC(O)COCc2ccc3c(c2)OCO3)CC1 (stereo unspecified)	i	i	-7.28*	i	-4.12	i	.	.	.	.	82.7%*	i	TRPC4 spec 2=19.0%*;TRPC4 spec=-27.8%*;HEK293 MPD ctr 2-1=33.0%*;HEK293 MPD ctr-1=-323.0%*
Cc1[nH]c2ccccc2c1C(=O)CSc1ccc(F)cc1	i	i	i	i	1.15	i	.	.	.	.	.	.
Cc1c(Cl)cccc1Nc1nc(NCCO)c2ccccc2n1	i	i	-6.9*	i	-9.54*	i	.	.	.	.	i	i	hERG ctr=i;KCNK9 inh=i;Kir2-1 patch inh=31.1%*;TRPC4 spec 2=51.0%*;TRPC4 spec=i;HEK293 MPD ctr 2-1=i;HEK293 MPD ctr-1=i
CCCCNC(=O)c1cc2c(=O)n3cccc(C)c3nc2n(Cc2ccncc2)c1=N	i	i	-6.68*	i	-1.89	i	.	.	.	.	i	i	TRPC4 spec 2=i;TRPC4 spec=-19.6%*;HEK293 MPD ctr 2-1=i;HEK293 MPD ctr-1=-341.0%*
CCCCOc1ccc(C(=O)NCC(=O)NCC(c2ccc(F)cc2)N2CCOCC2)cc1 (stereo unspecified)	i	i	i	i	0.25	i	.	.	.	.	.	.
C/C=C(\C)CN1CCC(n2nccc2NC(=O)CCOc2ccccc2)CC1	i	i	i	i	-1.63	i	.	.	.	.	.	.
O=C(C1=C(c2ccccc2)C(=O)c2ccccc2C1=O)c1ccccc1	i	i	i	i	-0.47	i	.	.	.	.	.	.
CNCCC1Sc2ccccc2Oc2ccccc21 (stereo unspecified)	i	i	-5.59*	i	-5.94*	i	86.0%*	i	41.0%*	59.0%*	i	.	hERG ctr=i;KCNK9 inh=i;Kir2-1 patch inh=1.9%*
Cc1ccc(OCCCCN2CCc3ccccc3C2)c(C)c1	i	i	i	i	-0.31	i	.	.	.	.	.	.
COC(=O)CN1C(=S)N(c2ccc(Cl)cc2)C(=O)C1CC(=O)Nc1ccc(F)cc1 (stereo unspecified)	i	i	i	i	-0.74	i	.	.	.	.	.	.
CC(C)[N+](C)(CCOC(=O)C1c2ccccc2Oc2ccccc21)C(C)C	i	i	-9.46*	i	0.68	i	.	.	.	.	105.3%*	i	TRPC4 spec 2=i;TRPC4 spec=i;HEK293 MPD ctr 2-1=-18.0%*;HEK293 MPD ctr-1=i
O=C(C1CCOCC1)N1CCC(CO)(CCc2ccccc2)CC1	i	i	i	i	-0.34	i	.	.	.	.	.	.
CCOC(=O)c1c[nH]c2c(C)ccc(Cl)c2c1=O	i	i	-7.62*	i	0.77	i	-303.0%*	i	-41.5%*	53.0%*	60.0%*	i
COc1ccc(OC)c(NS(=O)(=O)c2ccc3c(c2)C(C)(C)C(=O)N3C)c1	i	i	i	i	0.12	i	.	.	.	.	.	.
O=C(Cc1ccc([N+](=O)[O-])cc1)NCc1cccnc1	i	i	-5.15*	i	2.84	i	i	i	i	i	i	i
O=C(Cn1c(-c2ccccc2)c[n+]2ccsc12)c1ccc(Br)cc1	i	86*	-5.58*	i	1.51	i	-122.5%*	i	60.5%*	97.0%*	i	i
NS(=O)(=O)c1ccc(CCNC(=O)c2cnc(Cl)c(Cl)c2)cc1	i	i	i	i	0.36	i	.	.	.	.	.	.
CCOc1ccc(Nc2nc(NCC3CCCO3)c3ccccc3n2)cc1 (stereo unspecified)	-5*	i	-9.61*	i	-7.14*	i	.	.	.	.	i	i	TRPC4 spec 2=55.5%*;TRPC4 spec=-17.4%*;HEK293 MPD ctr 2-1=i;HEK293 MPD ctr-1=-150.5%*
O=C1NCCCCC1NS(=O)(=O)c1ccc(Cl)cc1 (stereo unspecified)	i	i	i	i	1.76	i	.	.	.	.	.	.
O=C1c2ccccc2-c2onc3c(N4CCN(CCO)CC4)cc(N4CCN(C(=O)c5ccco5)CC4)c1c23	i	i	-7*	i	0.02	i	.	.	.	.	i	i	TRPC4 spec 2=i;TRPC4 spec=-46.6%*;HEK293 MPD ctr 2-1=i;HEK293 MPD ctr-1=-608.5%*
